Tests used:
Hs-578T [1] = assay: Anticancer activity against human Hs 578T cells assessed as cell viability at 30 uM after 72 hrs by sulforhodamine B assay relative to control; format: functional; conditions: read-out: Activity
[2] = Cytotoxicity against human MCF10A cells assessed as cell viability at 30 uM after 72 hrs by sulforhodamine B assay relative to control; format: cell-based, MCF-10A; conditions: read-out: Activity
MCF7 [3] = assay: Anticancer activity against human MCF7 cells assessed as cell viability at 30 uM after 72 hrs by sulforhodamine B assay relative to control; format: functional; conditions: MCF7, 72 h, read-out: Activity
MCF7 [4] = assay: Anticancer activity against human MCF7 cells assessed as cell viability at 10 uM after 72 hrs by sulforhodamine B assay relative to control; format: functional; conditions: MCF7, 72 h, read-out: Activity
Hs-578T [5] = assay: Anticancer activity against human Hs 578T cells assessed as cell viability at 10 uM after 72 hrs by sulforhodamine B assay relative to control; format: functional; conditions: read-out: Activity
[6] = Cytotoxicity against human MCF10A cells assessed as cell viability at 10 uM after 72 hrs by sulforhodamine B assay relative to control; format: cell-based, MCF-10A; conditions: read-out: Activity
MCF-10A = assay: Cytotoxicity against human MCF10A cells after 72 hrs by sulforhodamine B assay; format: cell-based
Outline: (§1)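 Cells seeded at 3000 cells/100 µL per well, left to adhere overnight (18-20 h), then exposed to a range of compound concentrations for 72 h. Vehicle control was 0.5% DMSO. Cytotoxicity was read by sulforhodamine B at 490 nm, with 690 nm as background. IC50 came from sigmoidal variable-slope nonlinear regression on log-transformed data, from at least three independent experiments, each in triplicate.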

MCF7 [7] = assay: Anticancer activity against human MCF7 cells after 72 hrs by sulforhodamine B assay; format: functional, cell-based; conditions: MCF7, 72 h; outline: as §1
Hs-578T [8] = assay: Anticancer activity against human Hs 578T cells after 72 hrs by sulforhodamine B assay; format: functional, cell-based; outline: as §1

Compound | viability at 30 µM (Hs-578T [1]) | viability at 72 h, 30 µM [2] | viability at 30 µM (MCF7 [3]) | viability at 10 µM (MCF7 [4]) | viability at 10 µM (Hs-578T [5]) | viability at 72 h, 10 µM [6] | IC50 (MCF-10A) | IC50 (MCF7 [7]) | IC50 (Hs-578T [8])
COc1cc(Br)cc(/C=C/C(=O)c2ccc(C)cc2)c1O | 64.2% | 148% | 61.5% | 96.8% | 84.6% | 155% |  |  | 
Cc1ccc(C(=O)CC2C(C#N)=C(N)Oc3ccc(Cl)cc32)cc1 (stereo not given) | 155% | 53.3% | 49% | 85.5% | 92.3% | 41.8% |  |  | 
COC(=O)C1=C(N)Oc2c(OC)cc(Br)cc2C1CC(=O)c1ccc(Cl)cc1 (stereo not given) | 90.2% | 47.8% | 33.8% | 80.3% | 63% | 40.9% |  |  | 
COc1cccc(C(=O)/C=C/c2cc(Br)cc(OC)c2O)c1 | 69.8% | 47% | 63.1% | 77.3% | 74.2% | 33.5% |  |  | 
O=C(/C=C/c1ccccc1O)c1ccccc1 |  |  | 32.1% | 71.9% |  |  |  |  | 
Cc1ccc(C(=O)/C=C/c2cc(F)cc(F)c2O)cc1 |  |  | 35.3% | 33.9% |  |  |  |  | 
N#CC1=C(N)Oc2c(F)cc(F)cc2C1CC(=O)c1ccccc1 (stereo not given) | 144% | 128% | 76.9% | 99.6% | 92.4% | 53.8% |  |  | 
COC(=O)C1=C(N)Oc2c(OC)cccc2C1CC(=O)c1ccc(Cl)cc1 (stereo not given) |  |  | 63.8% | 89.8% |  |  |  |  | 
COc1cc(Br)cc2c1OC(N)=C(C#N)C2CC(=O)c1ccc(Cl)cc1 (stereo not given) | 90.7% | 41.6% | 33.3% | 49.6% | 90.7% | 36.8% |  |  | 
COc1cc(Br)cc2c1OC(N)=C(C#N)C2CC(=O)c1ccc(C)cc1 (stereo not given) |  |  | 52.8% | 116% |  |  |  |  | 
Cc1ccc(C(=O)CC2C(C#N)=C(N)Oc3ccc(Br)cc32)cc1 (stereo not given) | 46.3% | 33.5% | 32.3% | 69% | 88.8% | 133% |  |  | 
COc1cc(Br)cc2c1OC(N)=C(C#N)C2CC(=O)c1ccccc1 (stereo not given) | 155% | 45.9% | 36.7% | 99.1% | 100% | 45.9% |  |  | 
N#CC1=C(N)Oc2ccccc2C1CC(=O)c1ccccc1 (stereo not given) |  |  | 78.6% | 82.7% |  |  |  |  | 
COC(=O)C1=C(N)Oc2c(OC)cc(Br)cc2C1CC(=O)c1ccc(Br)cc1 (stereo not given) |  |  | 31.9% | 50.2% |  |  |  |  | 
COc1cc(Br)cc(/C=C/C(=O)c2ccc(Cl)cc2)c1O | 60.3% | 47.8% | 28% | 53.3% | 53.8% | 35.2% | 12.1 µM | 5.15 µM | 5.33 µM
COc1cc(Br)cc(/C=C/C(=O)c2ccccc2)c1O | 106% | 40.7% | 28.1% | 67% | 46.9% | 34.4% |  |  | 

Source: ChEMBL document CHEMBL4270591, “Exploitation of new chalcones and 4H-chromenes as agents for cancer treatment” (Eur J Med Chem, 2018)
